From ChEMBL document CHEMBL4422636, “Investigation of the structural requirements for N-methyl-D-aspartate receptor positive and negative allosteric modulators based on 2-naphthoic acid” (Eur J Med Chem, 2019)
The source made the active and inactive calls. The calls are words filed in the database; no cut-off is given here.

Columns and labels:
[1] = target: T1, Glutamate NMDA receptor; Grin1/Grin2a (Rattus norvegicus, UniProt P35439+Q00959); experiment: Negative allosteric modulation of rat GluN1/GluN2A expressed in Xenopus laevis oocytes assessed as inhibition of L-glutamate/glycine-induced current response at holding potential -60 mV by two-electrode voltage clamp method; format: cell-based
Outline: (§1)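 Oocytes injected with GluN1a plus GluN2A, 2B, 2C or 2D RNA (1:1–3 molar, 15–30 ng total) and kept in ND-96 at 17°C for 1–5 days. TEVC at −60 mV in HEPES-buffered NaCl/KCl/BaCl2 saline, pH 7.4. […] Curves were fitted to give EC50/IC50 and maximal potentiation or inhibition, mean ± s.e.m.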

[2] = target: Glutamate NMDA receptor; Grin1/Grin2b (Rattus norvegicus) (UniProt P35439+Q00960); experiment: Negative allosteric modulation of rat GluN1/GluN2B expressed in Xenopus laevis oocytes assessed as inhibition of L-glutamate/glycine-induced current response at holding potential -60 mV by two-electrode voltage clamp method relative to untreated control; format: cell-based; design: concentration or dose not given beside the values; outline: as §1
[3] = target: T2, Glutamate NMDA receptor; Grin1/Grin2b (Rattus norvegicus, UniProt P35439+Q00960); experiment: Negative allosteric modulation of rat GluN1/GluN2B expressed in Xenopus laevis oocytes assessed as inhibition of L-glutamate/glycine-induced current response at holding potential -60 mV by two-electrode voltage clamp method; format: cell-based; outline: as §1
[4] = target: Glutamate receptor ionotropic, NMDA 2B (Rattus norvegicus) (UniProt Q00960); experiment: Allosteric modulation of rat GluN2B expressed in Xenopus laevis oocytes assessed as L-glutamate/glycine-induced current response at 100 uM at holding potential -60 mV by two-electrode voltage clamp method relative to L-glutamate/glycine; format: cell-based
Outline: (§2)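 GluN1a with one GluN2 subunit; RNAs mixed 1:1–3 molar, 15–30 ng total injected into Xenopus oocytes, which were held in ND-96 at 17°C for 1–5 days. TEVC at −60 mV in 116 mM NaCl, 2 mM KCl, 0.3 mM BaCl2, 5 mM HEPES, pH 7.4. […] Reported as % of agonist-alone response, mean ± s.e.m., n≥4.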

[5] = target: Glutamate receptor ionotropic, NMDA 2A (Rattus norvegicus) (UniProt Q00959); experiment: Allosteric modulation of rat GluN2A expressed in Xenopus laevis oocytes assessed as L-glutamate/glycine-induced current response at 100 uM at holding potential -60 mV by two-electrode voltage clamp method relative to L-glutamate/glycine; format: cell-based; outline: as §2
[6] = target: T3, Glutamate NMDA receptor; Grin1/Grin2c (Rattus norvegicus) (UniProt P35439+Q00961); experiment: Negative allosteric modulation of rat GluN1/GluN2C expressed in Xenopus laevis oocytes assessed as inhibition of L-glutamate/glycine-induced current response at holding potential -60 mV by two-electrode voltage clamp method relative to untreated control; format: cell-based; design: concentration or dose not given beside the values; outline: as §1
[7] = Solubility of the compound at 100 uM; format: physicochemical
Outline: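 Compounds were inspected for visible precipitation at the concentrations used in the oocyte assays.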

[8] = target: Ionotropic glutamate receptor NMDA 1/2D (Rattus norvegicus) (UniProt P35439+Q62645); experiment: Negative allosteric modulation of rat GluN1/GluN2D expressed in Xenopus laevis oocytes assessed as inhibition of L-glutamate/glycine-induced current response at holding potential -60 mV by two-electrode voltage clamp method relative to untreated control; format: cell-based; design: concentration or dose not given beside the values; outline: as §1
[9] = target: Glutamate receptor ionotropic, NMDA 2C (Rattus norvegicus) (UniProt Q00961); experiment: Allosteric modulation of rat GluN2C expressed in Xenopus laevis oocytes assessed as L-glutamate/glycine-induced current response at 100 uM at holding potential -60 mV by two-electrode voltage clamp method relative to L-glutamate/glycine; format: cell-based; outline: as §2
[10] = target: Glutamate receptor ionotropic, NMDA 2D (Rattus norvegicus) (UniProt Q62645); experiment: Allosteric modulation of rat GluN2D expressed in Xenopus laevis oocytes assessed as L-glutamate/glycine-induced current response at 100 uM at holding potential -60 mV by two-electrode voltage clamp method relative to L-glutamate/glycine; format: cell-based; outline: as §2
[11] = target: T4, Ionotropic glutamate receptor NMDA 1/2D (Rattus norvegicus, UniProt P35439+Q62645); experiment: Negative allosteric modulation of rat GluN1/GluN2D expressed in Xenopus laevis oocytes assessed as inhibition of L-glutamate/glycine-induced current response at holding potential -60 mV by two-electrode voltage clamp method; format: cell-based; outline: as §1
[12] = target: Glutamate NMDA receptor; Grin1/Grin2a (Rattus norvegicus) (UniProt P35439+Q00959); experiment: Negative allosteric modulation of rat GluN1/GluN2A expressed in Xenopus laevis oocytes assessed as inhibition of L-glutamate/glycine-induced current response at holding potential -60 mV by two-electrode voltage clamp method relative to untreated control; format: cell-based; design: concentration or dose not given beside the values; outline: as §1
[13] = target: T5, Glutamate NMDA receptor; Grin1/Grin2c (Rattus norvegicus, UniProt P35439+Q00961); experiment: Negative allosteric modulation of rat GluN1/GluN2C expressed in Xenopus laevis oocytes assessed as inhibition of L-glutamate/glycine-induced current response at holding potential -60 mV by two-electrode voltage clamp method; format: cell-based; outline: as §1
[14] = target: Glutamate receptor ionotropic, NMDA 2B (Rattus norvegicus) (UniProt Q00960); experiment: Agonist activity at rat GluN2B expressed in Xenopus laevis oocytes assessed as effect on current response at holding potential -60 mV by two-electrode voltage clamp method relative to L-glutamate/glycine; format: cell-based; outline: as §2
[15] = target: T2, Glutamate NMDA receptor; Grin1/Grin2b; experiment: Positive allosteric modulation of rat GluN1/GluN2B expressed in Xenopus laevis oocytes assessed as potentiation of L-glutamate/glycine-induced current response at holding potential -60 mV by two-electrode voltage clamp method; format: cell-based; outline: as §1
[16] = target: T5, Glutamate NMDA receptor; Grin1/Grin2c; experiment: Positive allosteric modulation of rat GluN1/GluN2C expressed in Xenopus laevis oocytes assessed as potentiation of L-glutamate/glycine-induced current response at holding potential -60 mV by two-electrode voltage clamp method; format: cell-based; outline: as §1
[17] = target: T4, Ionotropic glutamate receptor NMDA 1/2D; experiment: Positive allosteric modulation of rat GluN1/GluN2D expressed in Xenopus laevis oocytes assessed as potentiation of L-glutamate/glycine-induced current response at holding potential -60 mV by two-electrode voltage clamp method; format: cell-based; outline: as §1
[18] = target: T1, Glutamate NMDA receptor; Grin1/Grin2a; experiment: Positive allosteric modulation of rat GluN1/GluN2A expressed in Xenopus laevis oocytes assessed as potentiation of L-glutamate/glycine-induced current response at holding potential -60 mV by two-electrode voltage clamp method; format: cell-based; outline: as §1
[19] = target: Glutamate receptor ionotropic, NMDA 2A (Rattus norvegicus) (UniProt Q00959); experiment: Positive allosteric modulation of rat GluN2A expressed in Xenopus laevis oocytes assessed as potentiation of L-glutamate/glycine-induced current response at holding potential -60 mV by two-electrode voltage clamp method relative to L-glutamate/glycine; format: cell-based; design: concentration or dose not given beside the values; outline: as §1
[20] = target: Glutamate receptor ionotropic, NMDA 2B (Rattus norvegicus) (UniProt Q00960); experiment: Positive allosteric modulation of rat GluN2B expressed in Xenopus laevis oocytes assessed as potentiation of L-glutamate/glycine-induced current response at holding potential -60 mV by two-electrode voltage clamp method relative to L-glutamate/glycine; format: cell-based; outline: as §1
[21] = target: Glutamate receptor ionotropic, NMDA 2C (Rattus norvegicus) (UniProt Q00961); experiment: Agonist activity at rat GluN2C expressed in Xenopus laevis oocytes assessed effect on current response at holding potential -60 mV by two-electrode voltage clamp method relative to L-glutamate/glycine; format: cell-based; outline: as §2
[22] = target: Glutamate receptor ionotropic, NMDA 2D (Rattus norvegicus) (UniProt Q62645); experiment: Positive allosteric modulation of rat GluN2D expressed in Xenopus laevis oocytes assessed as potentiation of L-glutamate/glycine-induced current response at holding potential -60 mV by two-electrode voltage clamp method relative to L-glutamate/glycine; format: cell-based; design: concentration or dose not given beside the values; outline: as §1
[23] = target: Glutamate receptor ionotropic, NMDA 2A (Rattus norvegicus) (UniProt Q00959); experiment: Agonist activity at rat GluN2A expressed in Xenopus laevis oocytes assessed effect on current response at holding potential -60 mV by two-electrode voltage clamp method relative to L-glutamate/glycine; format: cell-based; outline: as §2
[24] = target: Glutamate receptor ionotropic, NMDA 2D (Rattus norvegicus) (UniProt Q62645); experiment: Agonist activity at rat GluN2D expressed in Xenopus laevis oocytes assessed as effect on current response at holding potential -60 mV by two-electrode voltage clamp method relative to L-glutamate/glycine; format: cell-based; outline: as §2
[25] = target: Glutamate receptor ionotropic, NMDA 2C (Rattus norvegicus) (UniProt Q00961); experiment: Positive allosteric modulation of rat GluN2C expressed in Xenopus laevis oocytes assessed as potentiation of L-glutamate/glycine-induced current response at holding potential -60 mV by two-electrode voltage clamp method relative to L-glutamate/glycine; format: cell-based; design: concentration or dose not given beside the values; outline: as §1
[26] = target: T3, Glutamate NMDA receptor; Grin1/Grin2c (Rattus norvegicus); experiment: Negative allosteric modulation of rat GluN1/GluN2C expressed in Xenopus laevis oocytes assessed as inhibition of 300 uM glutamate/glycine-induced current response at 30 uM at -60 mV holding potential by two-electrode voltage clamp method; format: cell-based
[27] = target: T3, Glutamate NMDA receptor; Grin1/Grin2c (Rattus norvegicus); experiment: Negative allosteric modulation of rat GluN1/GluN2C expressed in Xenopus laevis oocytes assessed as inhibition of 10 uM glutamate/glycine-induced current response at 30 uM at -60 mV holding potential by two-electrode voltage clamp method; format: cell-based

## O=C(O)c1cc2cc(/C=C/c3ccccc3)ccc2cc1O
[1]
  IC50: 17.8 µM
[2]
  Activity: 93.9%
[3]
  IC50: 7.5 µM
[4]
  Activity: 7.3%
[5]
  Activity: 32.7%
[6]
  Activity: 86.3%
[7]
  solubility: Soluble
[8]
  Activity: 93.6%
[9]
  Activity: 21.7%
[10]
  Activity: 11.3%
[11]
  IC50: 8.6 µM
[12]
  Activity: 83.2%
[13]
  IC50: 13.8 µM

## CC(C)CCC(C)c1ccc2cc(C(=O)O)ccc2c1 (racemic)
[14]
  Activity: inactive
[15]
  EC50: 25 µM
[16]
  EC50: 36.2 µM
[17]
  EC50: 30.6 µM
[4]
  Activity: 225%
[5]
  Activity: 281%
[7]
  solubility: Soluble
[18]
  EC50: 39.4 µM
[19]
  Activity: 277%
[9]
  Activity: 337%
[20]
  Activity: 192%
[10]
  Activity: 317%
[21]
  Activity: inactive
[22]
  Activity: 240%
[23]
  Activity: inactive
[24]
  Activity: inactive
[25]
  Activity: 263%

## O=C(O)c1cc2cc(/C=C/c3ccccc3[N+](=O)[O-])ccc2cc1O
[1]
  IC50: 6 µM
[2]
  Activity: 61.3%
[26]
  Activity: Active
[3]
  IC50: 32.2 µM
[4]
  Activity: 56.1%
[5]
  Activity: 80.5%
[6]
  Activity: 80.1%
[7]
  solubility: Soluble
[8]
  Activity: 79.7%
[9]
  Activity: 35.1%
[10]
  Activity: 26.8%
[11]
  IC50: 2.9 µM
[27]
  Activity: Active
[12]
  Activity: 30.5%
[13]
  IC50: 8.2 µM

## O=C(O)c1cc2cc(/C=C/c3ccc([N+](=O)[O-])cc3)ccc2cc1O
[1]
  IC50: 5.8 µM
[2]
  Activity: 48.4%
[3]
  IC50: 11.1 µM
[4]
  Activity: 53.2%
[5]
  Activity: 47.4%
[6]
  Activity: 55.9%
[7]
  solubility: Soluble
[8]
  Activity: 72.3%
[9]
  Activity: 43.3%
[10]
  Activity: 34.4%
[11]
  IC50: 2.9 µM
[12]
  Activity: 54.1%
[13]
  IC50: 6.5 µM

## C=C(CCC(C)C)c1ccc2cc(C(=O)O)ccc2c1
[14]
  Activity: inactive
[15]
  EC50: 116 µM
[16]
  EC50: 26.1 µM
[17]
  EC50: 72.3 µM
[4]
  Activity: 265%
[5]
  Activity: 163%
[7]
  solubility: Soluble
[18]
  EC50: 114 µM
[19]
  Activity: 230%
[9]
  Activity: 349%
[20]
  Activity: 417%
[10]
  Activity: 310%
[21]
  Activity: inactive
[22]
  Activity: 277%
[23]
  Activity: inactive
[24]
  Activity: inactive
[25]
  Activity: 137%

## CC(C)CCCc1ccc2cc(C(=O)O)ccc2c1
[14]
  Activity: inactive
[15]
  EC50: 34.6 µM
[16]
  EC50: 37.2 µM
[17]
  EC50: 28.9 µM
[4]
  Activity: 171%
[5]
  Activity: 171%
[7]
  solubility: Soluble
[18]
  EC50: 28 µM
[19]
  Activity: 68.6%
[9]
  Activity: 192%
[20]
  Activity: 102%
[10]
  Activity: 207%
[21]
  Activity: inactive
[22]
  Activity: 88.4%
[23]
  Activity: inactive
[24]
  Activity: inactive
[25]
  Activity: 117%
